Test results from ChEMBL document CHEMBL1144030, “Synthesis of a potent and selective (18)F-labeled delta-opioid receptor antagonist derived from the Dmt-Tic pharmacophore for positron emission tomography imaging” (J Med Chem, 2008).
Square brackets hold non-standard residues; d marks the D form. Peptide text beside a SMILES is read from it. * marks the point of attachment. Dmt = Cc1cc(O)cc(C)c1C[C@H](N)C(=O)O; Tic = O=C(O)[C@@H]1Cc2ccccc2CN1; Cbz = O=C(OCc1ccccc1)*

Key:
[1] = species on record: Rattus norvegicus; experiment: Ratio of Ki for mu opioid receptor to delta opioid receptor in Sprague-Dawley rat brain P2 synaptosomal membrane
Method in brief: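 Ratio of Ki values from rat brain P2 synaptosome competition binding (2.5 h, 23 °C, equilibrium; filtration on polyethylenimine-treated GFC filters). Ki by Cheng-Prusoff from duplicate assays at five to eight doses, 3–5 independent preparations.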

[2] = target: Delta-type opioid receptor (Rattus norvegicus, UniProt P33533); experiment: Displacement of [3H]deltorphin2 from delta opioid receptor in Sprague-Dawley rat brain P2 synaptosomal membrane
Sequence of Delta-type opioid receptor (Rattus norvegicus, UniProt P33533) (P33533 whole entry): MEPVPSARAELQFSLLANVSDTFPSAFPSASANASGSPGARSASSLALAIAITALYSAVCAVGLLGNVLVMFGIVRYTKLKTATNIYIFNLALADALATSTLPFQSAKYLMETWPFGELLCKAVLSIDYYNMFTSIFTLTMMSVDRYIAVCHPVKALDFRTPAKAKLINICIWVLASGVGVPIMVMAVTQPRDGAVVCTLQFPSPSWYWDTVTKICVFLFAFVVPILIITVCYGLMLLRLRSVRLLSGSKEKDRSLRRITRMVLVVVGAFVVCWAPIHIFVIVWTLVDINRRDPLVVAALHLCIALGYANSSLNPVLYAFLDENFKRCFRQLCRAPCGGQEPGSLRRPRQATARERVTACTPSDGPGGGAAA
Method in brief: (§1)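 Competition binding on rat brain P2 synaptosomes, preincubated to strip endogenous opioids and stored at −80 °C in buffered 20% glycerol. Equilibrium 2.5 h at 23 °C. Separation on GFC filters presoaked in 0.1% polyethylenimine, washed three times with ice-cold buffered BSA. Duplicates, five to eight doses, 3–5 independent membrane preparations; Ki by Cheng-Prusoff, mean ± SE.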

[3] = target: Mu-type opioid receptor (Rattus norvegicus, UniProt P33535); experiment: Displacement of [3H]DAMGO from mu opioid receptor in Sprague-Dawley rat brain P2 synaptosomal membrane; method in brief: as §1
Sequence of Mu-type opioid receptor (Rattus norvegicus, UniProt P33535) (P33535 whole entry): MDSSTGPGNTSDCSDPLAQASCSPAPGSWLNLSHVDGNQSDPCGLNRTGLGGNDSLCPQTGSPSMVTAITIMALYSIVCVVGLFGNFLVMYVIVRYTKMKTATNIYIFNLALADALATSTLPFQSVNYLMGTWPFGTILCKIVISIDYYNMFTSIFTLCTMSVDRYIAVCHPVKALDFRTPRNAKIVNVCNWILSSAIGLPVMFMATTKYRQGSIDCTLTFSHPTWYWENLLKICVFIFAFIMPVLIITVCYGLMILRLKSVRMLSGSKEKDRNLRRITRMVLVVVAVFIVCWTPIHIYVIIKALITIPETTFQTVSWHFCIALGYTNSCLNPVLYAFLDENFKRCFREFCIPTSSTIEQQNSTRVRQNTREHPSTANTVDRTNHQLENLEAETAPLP

[4] = target: Mu-type opioid receptor (Cavia porcellus, UniProt P97266); experiment: Agonist activity at mu opioid receptor in Hartley guinea pig assessed as inhibition of electrically evoked-contraction; assay type: functional
Sequence of Mu-type opioid receptor (Cavia porcellus, UniProt P97266) (P97266 whole entry): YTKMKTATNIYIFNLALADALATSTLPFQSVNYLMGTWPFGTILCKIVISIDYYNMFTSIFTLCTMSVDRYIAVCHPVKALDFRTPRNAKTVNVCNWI
Method in brief: (§2)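 Isolated tissue: single mouse vas deferens (delta) or myenteric plexus longitudinal muscle strips, 2–3 cm, from small intestine of male Hartley guinea pigs (mu), in organ baths with balanced salt solution, pH 7.5. Inhibition of electrically evoked contraction; IC50 (nM) from dose-response curves, mean ± SE of five or six separate assays.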

[5] = target: T1, Delta-type opioid receptor (Mus musculus, UniProt P32300); experiment: Agonist activity at delta opioid receptor in mouse vas deferens assessed as inhibition of electrically evoked-contraction; assay type: functional, tissue-based; method in brief: as §2
T1 sequence (P32300 whole entry): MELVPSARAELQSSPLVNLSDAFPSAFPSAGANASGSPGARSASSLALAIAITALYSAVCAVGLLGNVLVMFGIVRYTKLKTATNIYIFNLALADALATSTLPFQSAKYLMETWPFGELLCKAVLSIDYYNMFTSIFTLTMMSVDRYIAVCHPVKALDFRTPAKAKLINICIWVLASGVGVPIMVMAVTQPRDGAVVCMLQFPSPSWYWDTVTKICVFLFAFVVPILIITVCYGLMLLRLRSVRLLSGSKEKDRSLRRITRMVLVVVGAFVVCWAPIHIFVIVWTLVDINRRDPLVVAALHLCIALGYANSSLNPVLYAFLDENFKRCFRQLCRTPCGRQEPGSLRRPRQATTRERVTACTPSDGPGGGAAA

[6] = target: T1, Delta-type opioid receptor; experiment: Antagonist activity at delta opioid receptor in electrically stimulated-mouse vas deferens; assay type: functional, tissue-based; details: read-out: pA2 (converted)
Method in brief: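 Mouse vas deferens in organ bath with physiological salt buffer, pH 7.5, electrically stimulated. Antagonism measured against the delta agonist deltorphin-II and expressed as pA2 derived by Schild plot.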

SMILES | Ratio Ki [1] | Ki [2] | Ki [3] | IC50 [4] | IC50 [5] | Kb [6]
Cc1cc(O)cc(C)c1C[C@H](N)C(=O)N1Cc2ccccc2C[C@@H]1C(=O)N[C@@H](Cc1ccccc1)C(=O)N[C@@H](CCCCNC(=O)c1ccc(F)cc1)C(=O)O | 53 |  |  |  |  | 
Cc1cc(O)cc(C)c1C[C@H](N)C(=O)N1Cc2ccccc2C[C@H]1C(=O)N[C@@H](Cc1ccccc1)C(=O)N[C@@H](CCCCNC(=O)OCc1ccccc1)C(=O)O (H-[Dmt][Tic]FK(Cbz)-OH) |  | 0.019 nM | 2.75 nM | > 10000 nM |  | 
Cc1cc(O)cc(O)c1C[C@H](N)C(=O)N1Cc2ccccc2C[C@@H]1C(=O)N[C@@H](Cc1ccccc1)C(=O)N[C@@H](CCCCNC(=O)OCc1ccccc1)C(=O)O | 145 |  |  |  |  | 
Cc1cc(O)cc(C)c1C[C@H](N)C(=O)N1Cc2ccccc2C[C@H]1C(=O)N[C@@H](Cc1ccccc1)C(=O)N[C@@H](CCCCNC(=O)c1ccc(F)cc1)C(=O)O |  | 0.248 nM | 13.2 nM | 50.6 nM | 5180 nM | 0.355 nM
Cc1cc(O)cc(C)c1C[C@H](N)C(=O)N1Cc2ccccc2C[C@@H]1C(=O)NCCCC[C@H](NC(=O)c1ccc(F)cc1)C(=O)O | 240 | 0.172 nM | 41.2 nM | 1920 nM |  | 5.62 nM
